The source made the active and inactive calls. No cut-off for these calls is given here.
Experiments:
[1] = target: T1, Programmed cell death protein 1/Programmed cell death 1 ligand 1 (Homo sapiens, UniProt Q9NZQ7); assay: Inhibition of human PD-1/PD-L1 interaction assessed as blockade activity incubated for 15 mins by HTRF assay; format: protein-complex assay
Method in brief: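 Tag1-PD-L1 and Tag2-PD-1 proteins preincubated with compound (0.1 nM to 10 μM, triplicate) 15 min at room temperature, then anti-Tag1-Eu³⁺/anti-Tag2-XL665 added for 2 h at room temperature. Excitation 337 nm, emission 665 and […]. Signal taken as 665/615 ratio ×10 000; IC50 fitted from inhibition rates.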

Jurkat [2] = assay: Cytotoxicity against human Jurkat cells expressing PD-1/NFAT/Luc assessed as inhibition of cell viability at 10 uM incubated for 24 hrs by CCK8 assay; format: functional, cell-based
Method in brief: (§1)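 PD-1⁺/NFAT-luc/Jurkat cells seeded at 20 000 per well, treated with compound in medium with 1% final DMSO for 24 h. CCK8 added for 4 h, then absorbance read.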

CHO-K1 [3] = assay: Cytotoxicity against CHO-K1 cells expressing PD-L1/aAPC assessed as inhibition of cell viability at 10 uM incubated for 24 hrs by MTT assay; format: functional, cell-based; details: Cricetulus griseus
Method in brief: (§2)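 PD-L1⁺/aAPC/CHO-K1 cells (2000/well) or MC38 cells (5000/well) allowed to adhere for 12 h, then exposed to compound in medium with 1% final DMSO for 24 h. MTT added for 4 h, medium replaced with DMSO, absorbance read.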

MC-38 [4] = assay: Cytotoxicity against mouse MC38 cells assessed as inhibition of cell viability at 10 uM incubated for 24 hrs by MTT assay; format: functional, cell-based; method in brief: as §2
[5] = target: T1, Programmed cell death protein 1/Programmed cell death 1 ligand 1; assay: Inhibition of human PD-1/PD-L1 interaction in human Jurkat cells expressing PD-1/NFAT/Luc cocultured with CHO-K1 cells expressing PD-L1/aAPC assessed as Jurkat T-lymphocyte activation measured after 6 hrs by luciferase reporter gene based luminescence assay; format: cell-based
[6] = target: Programmed cell death protein 1/Programmed cell death 1 ligand 1 (Homo sapiens) (UniProt Q15116+Q9NZQ7); details: Jurkat, time 6.0 hrs
Jurkat [7] = assay: Cytotoxicity against human Jurkat cells expressing PD-1/NFAT/Luc assessed as inhibition of cell viability at 0.1 to 10 uM incubated for 24 hrs by CCK8 assay; format: functional, cell-based; details: dose 0.1-10 µM; method in brief: as §1
CHO-K1 [8] = assay: Cytotoxicity against CHO-K1 cells expressing PD-L1/aAPC assessed as inhibition of cell viability at 0.1 to 10 uM incubated for 24 hrs by MTT assay; format: functional, cell-based; details: Cricetulus griseus, dose 0.1-10 µM; method in brief: as §2
MC-38 [9] = assay: Cytotoxicity against mouse MC38 cells assessed as inhibition of cell viability at 0.1 to 10 uM incubated for 24 hrs by MTT assay; format: functional, cell-based; details: dose 0.1-10 µM; method in brief: as §2
[10] = target: Programmed cell death protein 1 (Homo sapiens) (UniProt Q15116); assay: Binding affinity to human PD-1 assessed as dissociation constant by surface plasmon resonance analysis
Method in brief: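 His-tagged human PD-L1 IgV or Fc-tagged human PD-1 IgV immobilized on a CM5 chip by amine coupling in 10 mM sodium acetate, pH 4.5. Compound serially diluted in PBS with 0.05% Tween 20 and 5% DMSO and flowed over the chip. KD fitted by instrument software, mean ± SEM of two to three independent experiments.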

[11] = Half life in Sprague-Dawley rat at 2 mg/kg, iv measured upto 24 hrs by LC-MS analysis; format: ADME, organism-based; details: in vivo
Method in brief: (§3)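 Male animals fasted 12 h before dosing. Plasma levels measured by LC-MS, with the prodrug quantified as the parent acid. Mean ± SEM, n = 3.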

[12] = Tmax in Sprague-Dawley rat at 2 mg/kg, iv measured upto 24 hrs by LC-MS analysis; format: ADME, organism-based; details: in vivo
Method in brief: (§4)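 Male Sprague-Dawley rats or C57BL/6 mice fasted 12 h before dosing, given oral (po) or intravenous (iv) doses. Plasma levels measured by LC-MS. Parameters reported as mean ± SEM, n = 3.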

[13] = Cmax in Sprague-Dawley rat at 2 mg/kg, iv measured upto 24 hrs by LC-MS analysis; format: ADME, organism-based; set-up: route intravenous, dose 2 mg/kg, time <=24; details: in vivo; method in brief: as §3
[14] = AUC (0 to t) in Sprague-Dawley rat at 2 mg/kg, iv measured upto 24 hrs by LC-MS analysis; format: ADME, organism-based; set-up: route intravenous, dose 2 mg/kg, time <=24; details: in vivo; method in brief: as §3
[15] = Clearance in Sprague-Dawley rat at 2 mg/kg, iv measured upto 24 hrs by LC-MS analysis; format: ADME, organism-based; details: in vivo; method in brief: as §3
[16] = Half life in Sprague-Dawley rat at 10 mg/kg, po measured upto 24 hrs by LC-MS analysis; format: ADME, organism-based; details: in vivo; method in brief: as §3
[17] = Tmax in Sprague-Dawley rat at 10 mg/kg, po measured upto 24 hrs by LC-MS analysis; format: ADME, organism-based; details: in vivo; method in brief: as §4
[18] = Cmax in Sprague-Dawley rat at 10 mg/kg, po measured upto 24 hrs by LC-MS analysis; format: ADME, organism-based; set-up: route oral, dose 10 mg/kg, time <=24; details: in vivo; method in brief: as §3
[19] = AUC (0 to t) in Sprague-Dawley rat at 10 mg/kg, po measured upto 24 hrs by LC-MS analysis; format: ADME, organism-based; set-up: route oral, dose 10 mg/kg, time <=24; details: in vivo; method in brief: as §3
[20] = Oral bioavailability in Sprague-Dawley rat at 10 mg/kg measured upto 24 hrs by LC-MS analysis; format: ADME, organism-based; details: in vivo; method in brief: as §4
[21] = target: Voltage-gated inwardly rectifying potassium channel KCNH2 (Homo sapiens, UniProt Q12809); assay: Inhibition of human ERG
Voltage-gated inwardly rectifying potassium channel KCNH2, sequence (Q12809 whole entry): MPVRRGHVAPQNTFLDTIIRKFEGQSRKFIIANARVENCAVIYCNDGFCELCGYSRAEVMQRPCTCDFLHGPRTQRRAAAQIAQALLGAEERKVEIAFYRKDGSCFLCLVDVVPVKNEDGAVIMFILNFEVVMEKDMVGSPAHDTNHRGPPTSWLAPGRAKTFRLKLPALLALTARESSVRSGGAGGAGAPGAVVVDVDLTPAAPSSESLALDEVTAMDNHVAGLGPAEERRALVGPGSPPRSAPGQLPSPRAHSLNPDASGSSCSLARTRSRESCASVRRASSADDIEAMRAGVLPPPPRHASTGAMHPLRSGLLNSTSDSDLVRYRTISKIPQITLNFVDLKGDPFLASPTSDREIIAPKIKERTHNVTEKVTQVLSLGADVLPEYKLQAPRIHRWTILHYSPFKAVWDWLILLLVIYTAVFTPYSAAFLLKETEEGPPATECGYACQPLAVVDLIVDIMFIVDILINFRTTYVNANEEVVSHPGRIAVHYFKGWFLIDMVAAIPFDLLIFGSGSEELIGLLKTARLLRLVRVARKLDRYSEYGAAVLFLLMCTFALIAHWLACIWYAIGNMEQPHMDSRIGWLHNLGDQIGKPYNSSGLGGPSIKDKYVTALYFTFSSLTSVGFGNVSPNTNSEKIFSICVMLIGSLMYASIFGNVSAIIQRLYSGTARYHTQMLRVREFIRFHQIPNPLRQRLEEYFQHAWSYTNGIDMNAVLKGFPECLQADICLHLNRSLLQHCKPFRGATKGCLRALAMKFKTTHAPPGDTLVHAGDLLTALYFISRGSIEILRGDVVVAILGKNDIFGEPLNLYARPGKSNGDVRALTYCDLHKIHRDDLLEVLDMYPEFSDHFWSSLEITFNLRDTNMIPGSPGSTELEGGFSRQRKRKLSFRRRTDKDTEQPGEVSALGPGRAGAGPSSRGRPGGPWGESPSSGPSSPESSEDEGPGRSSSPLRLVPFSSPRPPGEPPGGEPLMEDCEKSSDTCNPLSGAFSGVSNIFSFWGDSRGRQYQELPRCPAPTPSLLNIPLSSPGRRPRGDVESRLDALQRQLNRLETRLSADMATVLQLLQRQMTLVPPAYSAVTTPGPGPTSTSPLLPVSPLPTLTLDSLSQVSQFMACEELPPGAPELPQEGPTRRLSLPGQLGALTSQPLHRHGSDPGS

T1 sequence (Q15116 whole entry): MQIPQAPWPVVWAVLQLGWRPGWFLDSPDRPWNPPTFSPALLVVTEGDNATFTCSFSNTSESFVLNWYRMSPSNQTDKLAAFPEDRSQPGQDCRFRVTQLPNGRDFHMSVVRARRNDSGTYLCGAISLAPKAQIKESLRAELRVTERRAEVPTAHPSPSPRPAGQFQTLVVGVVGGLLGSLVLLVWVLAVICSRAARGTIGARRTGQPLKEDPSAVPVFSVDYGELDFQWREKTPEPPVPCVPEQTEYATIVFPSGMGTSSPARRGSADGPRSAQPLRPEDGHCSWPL
T1 sequence (Q9NZQ7 whole entry): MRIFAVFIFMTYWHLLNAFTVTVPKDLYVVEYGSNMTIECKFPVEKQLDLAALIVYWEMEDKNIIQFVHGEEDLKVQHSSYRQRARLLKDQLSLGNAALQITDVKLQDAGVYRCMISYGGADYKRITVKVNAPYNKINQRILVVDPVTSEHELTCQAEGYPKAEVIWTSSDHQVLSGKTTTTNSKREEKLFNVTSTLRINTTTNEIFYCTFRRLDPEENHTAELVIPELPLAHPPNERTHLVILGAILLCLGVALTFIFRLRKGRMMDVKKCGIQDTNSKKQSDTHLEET
Programmed cell death protein 1 (Homo sapiens), sequence (Q15116 whole entry): as the sequence (Q15116 whole entry) above

Structure (SMILES) | IC50 [1] | also measured
Cc1c(COc2ccc(CN[C@H](CO)C(=O)O)c(OCc3cccc(C#N)c3)c2)cccc1-c1ccccc1 | 35.8 nM | Activity (Jurkat [2]): Active; Activity (CHO-K1 [3]): Active; Activity (MC-38 [4]): Active; EC50 [5]: 2080 nM; RLU [6]: 1.83
OC1CCC(NCc2cc(Cl)c(OCc3cccc(-c4ccccc4)c3Br)cc2OCc2ccc3nonc3c2)CC1 (centres undefined) | 57.2 nM | –
OCCNCc1cc(Cl)c(OCc2cccc(-c3ccccc3)c2Br)cc1OCc1ccc2nonc2c1 | 30.8 nM | –
Cc1c(COc2cc(OCc3ccc4nonc4c3)c(CN[C@H](CO)C(=O)O)cc2Cl)cccc1-c1ccccc1 | 16.6 nM | –
Cc1c(COc2ccc(CN[C@H](CO)C(=O)O)c(OCc3ccc4nsnc4c3)c2)cccc1-c1ccccc1 | 206 nM | –
CC(=O)NCCNCc1cc(Cl)c(OCc2cccc(-c3ccccc3)c2Br)cc1OCc1ccc2nonc2c1 | 130 nM | –
O=C(O)[C@@H](CO)NCc1cc(F)c(OCc2cccc(-c3ccccc3)c2Cl)cc1OCc1ccc2nonc2c1 | 9.5 nM | –
Cc1c(COc2ccc(CN[C@H](CO)C(=O)O)c(OCc3ccc4ccoc4c3)c2)cccc1-c1ccccc1 | 2340 nM | –
OC[C@H](O)CNCc1cc(Cl)c(OCc2cccc(-c3ccccc3)c2Br)cc1OCc1ccc2nonc2c1 | 14.6 nM | –
CC(C)(C)OC[C@@H](NCc1cc(Cl)c(OCc2cccc(-c3ccccc3)c2Cl)cc1OCc1ccc2nonc2c1)C(=O)N[C@H](CO)C(=O)O | 393 nM | –
Cc1c(COc2ccc(CN[C@H](CO)C(=O)O)c(OCc3cccc4nonc34)c2)cccc1-c1ccccc1 | 2160 nM | –
O=C(O)[C@@H](CO)NCc1cc(Cl)c(OCc2cccc(-c3ccccc3)c2F)cc1OCc1ccc2nonc2c1 | 3.5 nM | Activity (Jurkat [7]): inactive; Activity (CHO-K1 [8]): inactive; Activity (MC-38 [9]): inactive
O=C(O)[C@@H](CO)NCc1cc(Cl)c(OCc2cccc(-c3ccc(F)cc3)c2Cl)cc1OCc1ccc2nonc2c1 | 56.1 nM | –
COc1cccc(-c2cccc(COc3cc(OCc4ccc5nonc5c4)c(CN[C@H](CO)C(=O)O)cc3Cl)c2Br)c1 | 7.8 nM | –
O=C(O)C1CN(Cc2cc(Cl)c(OCc3cccc(-c4ccccc4)c3Br)cc2OCc2ccc3nonc3c2)C1 | 52.3 nM | –
O=C(O)[C@@H](CO)NCc1cc(Br)c(OCc2cccc(-c3ccccc3)c2Br)cc1OCc1ccc2nonc2c1 | 27.5 nM | –
O=C(O)[C@@H](CO)NCc1ccc(OCc2cccc(-c3ccccc3)c2C(F)(F)F)cc1OCc1ccc2nonc2c1 | 1380 nM | –
O=C(O)[C@@H]1CCCCN1Cc1cc(Cl)c(OCc2cccc(-c3ccccc3)c2Br)cc1OCc1ccc2nonc2c1 | 13.3 nM | –
CC(C)C[C@H](NCc1cc(Cl)c(OCc2cccc(-c3ccccc3)c2Cl)cc1OCc1ccc2nonc2c1)C(=O)N[C@H](CC(C)C)C(=O)O | 1580 nM | –
O=C(O)[C@@H](CO)NCc1cc(Cl)c(OCc2cccc(-c3ccccc3)c2Br)cc1OCc1ccc2nonc2c1 | – | Activity [10]: inactive; Activity (Jurkat [7]): inactive; Activity (CHO-K1 [8]): inactive; Activity (MC-38 [9]): inactive; half-life [11]: 4.04 h; Tmax [12]: 4.8 min; Cmax [13]: 2090 ng/mL; AUC(0-t) at 24 h [14]: 860 ng·h/mL; clearance [15]: 39.6 mL/min/kg; half-life [16]: 4.17 h; Tmax [17]: 2.33 h; Cmax [18]: 4.46 ng/mL; AUC(0-t) at 24 h [19]: 15.2 ng·h/mL; bioavailability [20]: 0.35%; IC50 [21]: > 30000 nM; RLU [6]: 1.81
O=C(O)[C@@H](CO)NCc1cc(Cl)c(OCc2cccc(-c3ccccc3)c2Cl)cc1OCc1ccc2nonc2c1 | 3.3 nM | –

Structure (SMILES) | IC50 [1] | also measured
OC1CCN(Cc2cc(Cl)c(OCc3cccc(-c4ccccc4)c3Br)cc2OCc2ccc3nonc3c2)CC1 | 1050 nM | –
CS(=O)(=O)c1ccc(-c2cccc(COc3cc(OCc4ccc5nonc5c4)c(CN[C@H](CO)C(=O)O)cc3Cl)c2Cl)cc1 | > 1000 nM | –
O=C(O)[C@@H](CO)NCc1cc(Cl)c(OCc2cccc(-c3cccc(F)c3)c2Br)cc1OCc1ccc2nonc2c1 | 8.2 nM | Activity (Jurkat [7]): inactive; Activity (CHO-K1 [8]): inactive; Activity (MC-38 [9]): inactive
CN1CCN(Cc2cc(Cl)c(OCc3cccc(-c4ccccc4)c3Br)cc2OCc2ccc3nonc3c2)CC1 | 3590 nM | –
Clc1cc(CNCCN2CCCCC2)c(OCc2ccc3nonc3c2)cc1OCc1cccc(-c2ccccc2)c1Cl | 291 nM | –
O=C(O)[C@@H](CO)NCc1cc(Cl)c(OCc2cccc(-c3cccc(OCCCO)c3)c2Br)cc1OCc1ccc2nonc2c1 | 30.9 nM | –
O=C(O)[C@@H](CO)NCc1cc(F)c(OCc2cccc(-c3ccccc3)c2Br)cc1OCc1ccc2nonc2c1 | 7.8 nM | Activity (Jurkat [7]): inactive; Activity (CHO-K1 [8]): inactive; Activity (MC-38 [9]): inactive
O=C(O)[C@@H](CO)NCc1cc(Cl)c(OCc2cccc(-c3cccc(OCCO)c3)c2Cl)cc1OCc1ccc2nonc2c1 | 101 nM | –
OC[C@@H](O)CNCc1cc(Cl)c(OCc2cccc(-c3ccccc3)c2Br)cc1OCc1ccc2nonc2c1 | 15.9 nM | –
O=S(=O)(O)CCNCc1cc(Cl)c(OCc2cccc(-c3ccccc3)c2Br)cc1OCc1ccc2nonc2c1 | 26.9 nM | –
Cc1c(COc2ccc(CN[C@H](CO)C(=O)O)c(OCc3ccc4nonc4c3)c2)cccc1-c1ccccc1 | 33.7 nM | –
COc1nc(OCc2cccc(-c3ccccc3)c2C)ccc1CNCCNC(C)=O | – | Activity (Jurkat [2]): Active; Activity (CHO-K1 [3]): Active; Activity (MC-38 [4]): Active
O=C(O)[C@@H](CO)NCc1cc(Cl)c(OCc2cccc(-c3cccc(OCCCO)c3)c2Cl)cc1OCc1ccc2nonc2c1 | 60.9 nM | –
O=C(O)[C@@H](CO)NCc1cc(Cl)c(OCc2cccc(-c3cccc(F)c3)c2Cl)cc1OCc1ccc2nonc2c1 | 6.5 nM | Activity (Jurkat [7]): inactive; Activity (CHO-K1 [8]): inactive; Activity (MC-38 [9]): inactive
O=C1CC[C@@H](CNCc2cc(Cl)c(OCc3cccc(-c4ccccc4)c3Cl)cc2OCc2ccc3nonc3c2)N1 | 21.6 nM | –
O=C(O)[C@@H](CO)NCc1cc(Cl)c(OCc2cccc(-c3cccc(Cl)c3)c2Br)cc1OCc1ccc2nonc2c1 | 24.3 nM | –
O=C(O)[C@H]1C[C@@H](O)CN1Cc1cc(Cl)c(OCc2cccc(-c3ccccc3)c2Br)cc1OCc1ccc2nonc2c1 | 24.3 nM | Activity (Jurkat [2]): Active; Activity (CHO-K1 [3]): Active; Activity (MC-38 [4]): Active
O=C(O)[C@@H](CO)NCc1cc(Cl)c(OCc2cccc(-c3cccc(O)c3)c2Cl)cc1OCc1ccc2nonc2c1 | 58.7 nM | –
NS(=O)(=O)CCNCc1cc(Cl)c(OCc2cccc(-c3ccccc3)c2Br)cc1OCc1ccc2nonc2c1 | 342 nM | –
O=C(O)CNCc1cc(Cl)c(OCc2cccc(-c3ccccc3)c2Br)cc1OCc1ccc2nonc2c1 | 33.7 nM | –
O=C(O)[C@@H](CO)NCc1cc(Cl)c(OCc2cccc(-c3cccc(F)c3F)c2Cl)cc1OCc1ccc2nonc2c1 | 162 nM | –

Source: ChEMBL document CHEMBL5032502, “Syntheses, Biological Evaluations, and Mechanistic Studies of Benzo[c][1,2,5]oxadiazole Derivatives as Potent PD-L1 Inhibitors with In Vivo Antitumor Activity” (J Med Chem, 2021)
